Measurements taken from paper PMC3794474 (Journal of medicinal chemistry, 2011).
Like-named read-outs stand apart in the source and are kept apart here.

Experiments:
[1] = molecular target: T1, rat α1β2γ2L type GABAA receptors expressed in Xenopus laevis oocytes (Rattus norvegicus, UniProt P62813+P63138); assay type: cell-based; conditions: 2 µM GABA; for oocyte electrophysiology, ratio of currents in presence/absence of compound: ± SEM, N ≥ 4; for Potentiation, steroids 1 and 6a directly compared on the same oocyte (Figure 4): 1 and 10 µM compound, 6 to 7 oocytes
Outline: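 Rat α1β2γ2L GABAA receptors expressed in Xenopus oocytes with whole-cell recording. Currents with test compound plus 2 µM GABA were expressed as a ratio to 2 µM GABA alone, with at least four oocytes per compound. Direct gating used 10 µM compound without GABA, given as a ratio to the 2 µM GABA current. In the within-oocyte comparison, 1 or 10 µM compound was co-applied with 2 µM GABA and averaged over 6–7 oocytes.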

tadpole [2] = test: Tadpole loss of righting reflex; assay type: in vivo; conditions: read-out: Tadpole LRR EC50; ± SEM, N = 10 or more animals at each of five or more concentrations
tadpole [3] = test: Tadpole loss of swimming reflex; assay type: in vivo; conditions: ± SEM, None = all animals had a swimming response at 10 µM of the test compound
BALB/C mice = test: Anesthesia; assay type: in vivo, mouse; conditions: tail vein injection
tadpole [4] = conditions: read-out: Tadpole LRR EC50; ± SEM; cited from earlier work
[5] = molecular target: T1, rat α1β2γ2L type GABAA receptors expressed in Xenopus laevis oocytes; conditions: 2 µM GABA, ± SEM, cited from earlier work
[6] = molecular target: picrotoxin binding site on GABAA receptors; conditions: read-out: IC50, inhibition of [35S]-TBPS binding; ± SEM; cited from earlier work
tadpole [7] = conditions: read-out: Tadpole LSR EC50; ± SEM; None = all animals had a swimming response at 10 µM of the test compound; cited from earlier work

Compound: (3α,5α)-3-Hydroxy-11-oxopregnan-21-carbonitrile [Compound 5c]
- oocyte electrophysiology, ratio of currents in presence/absence of compound ([1]; 0.1 µM compound): 0.91 ± 0.03
- oocyte electrophysiology, ratio of currents in presence/absence of compound ([1]; 1 µM compound): 1.13 ± 0.08
- oocyte electrophysiology, ratio of currents in presence/absence of compound ([1]; 10 µM compound): 4.67 ± 0.14
- EC50 (tadpole [2]): 3.58 ± 1.59 µM
- Tadpole LSR EC50 (tadpole [3]): None

Compound: C[C@]12CC[C@@H](O)C[C@@H]1CC[C@@H]1[C@@H]2C(=O)C[C@]2(C)/C(=C\C#N)CC[C@@H]12 [Compound 6a, [3α,5α,17(20)Z]-3-Hydroxy-11-oxopregn-17(20)-ene-21-nitrile]
- Potentiation, steroids 1 and 6a directly compared on the same oocyte (Figure 4) [1]: potentiate to the same level
- Time to loss of movement and righting reflex (onset) (BALB/C mice; mice, 8 mg/kg): 10 to 25 s
- Onset of loss of righting reflex (BALB/C mice; mice, 16 mg/kg): immediate loss of righting reflex

Compound: C[C@]12CC[C@@H](O)C[C@@H]1CC[C@H]1[C@@H]3CC[C@H](C=O)[C@@]3(C)CC(=O)[C@@H]12 [Compound 5b, (3α,5α,17β)-3-Hydroxy-11-oxoandrostane-17-carboxaldehyde]
- Tadpole LSR EC50 (tadpole [3]): None

Compound: C/C(C#N)=C1\CC[C@H]2[C@@H]3CC[C@H]4C[C@H](O)CC[C@]4(C)[C@H]3C(=O)C[C@]12C [Compound 6c, [3α,5α,17(20)Z]-3-Hydroxy-11-oxopregn-17(20)-ene-20-carbonitrile]
- EC50 (tadpole [3]; read-out: Tadpole LSR EC50): < 10 µM

Compound: C[C@]12CC[C@@H](O)C[C@@H]1CC[C@@H]1[C@@H]2C(=O)C[C@]2(C)C(C=O)=CC[C@@H]12 [Compound 5a, (3α,5α)-3-Hydroxy-11-oxoandrost-16-ene-17-carboxaldehyde]
- EC50 (tadpole [2]): ~3 µM
- Tadpole LSR EC50 (tadpole [3]): None

Compound: CC(=O)C1=CC[C@H]2[C@@H]3CC[C@H]4C[C@H](O)CC[C@]4(C)[C@H]3C(=O)C[C@]12C [Compound 2, (3α,5α)-3-hydroxypregn-16-ene-11,20-dione]
- EC50 (tadpole [4]): > 10 µM
- oocyte electrophysiology, ratio of currents in presence/absence of compound ([5]; 0.1 µM compound): 0.94 ± 0.04
- oocyte electrophysiology, ratio of currents in presence/absence of compound ([5]; 1 µM compound): 0.97 ± 0.05
- oocyte electrophysiology, ratio of currents in presence/absence of compound ([5]; 10 µM compound): 1.87 ± 0.14
- IC50 [6]: 2.22 µM

Compound: CC(=O)[C@H]1CC[C@H]2[C@@H]3CC[C@H]4C[C@H](O)CC[C@]4(C)[C@H]3C(=O)C[C@]12C [Compound 1, (3α,5α)-3-hydroxypregnane-11,20-dione]
- EC50 (tadpole [4]): 1.12 ± 0.14 µM
- Potentiation, steroids 1 and 6a directly compared on the same oocyte (Figure 4) [1]: potentiate to the same level
- EC50 (tadpole [7]): 5.48 ± 0.11 µM
- Anesthetic effect in mice (BALB/C mice; 8 mg/kg, 22.5% 2-hydroxypropyl-β-cyclodextrin): very brief anesthesia
- Onset of loss of righting reflex (BALB/C mice; mice, 16 mg/kg): immediate loss of righting reflex
- Recovery period from initial return of leg movement to righting and walking (BALB/C mice; mice, 16 mg/kg): 1 to 2 min
